Cl transport mod: KCC2 cotransporter modulators, thallium flux, primary screen, cell-based, HEK293 KCC2, FluoZin-2 fluorescence, MLSMR. KCC2 cells, thallium flux FluoZin-2 fluorescence. B-score of Tl+ flux slope (higher = more flux/activation; lower = inhibition) at 10 µM. AID 1456, 2008. 190,000 compounds, 2.2% hits. Solute carrier family 12 member 5 (Homo sapiens), Q9H2X9;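 active = thallium flux slope and its plate-corrected score both differing from the plate sample mean at a set confidence after two filtering rounds, in either direction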;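 also: slope of fluorescence scaled to starting intensity during 10 to 20 s after thallium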
MrgX1 allo act: positive allosteric modulators of MrgX1, primary screen, HEK293 cells, Fluo-4 calcium flux | 310,000 compounds, 0.63% hits | B-score at 10 µM | AID 588675, 2011 | FDSS; hits give high values | Mas-related G-protein coupled receptor member X1 (Homo sapiens), Q96LB2;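 active = plate-corrected calcium response at least 3 library SD above typical, normal starting fluorescence, not activating the receptor alone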;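 also: compound read alongside a low EC10 to EC30 dose of BAM8-22 agonist; peak minus trough fluorescence over baseline measured at the second addition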
RGS4 pot: RGS4 potentiators or activators, primary screen, cell-based, HEK293 M3R inducible RGS4, calcium flux. AID 463111, 2010. carbachol calcium flux Fluo4; hits give low values. 310,000 compounds, 0.92% hits. B-score at 10 µM;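 active = B-score of the integrated calcium signal more than 4 SD below the library mean, with starting fluorescence not abnormally high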;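 also: negative B-score means reduced calcium response which marks RGS4 activation or potentiation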
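test system = HEK293 cells with stable M3R and inducible RGS4 | schedule = recording 10 s baseline at 1 Hz, 100 s post-agonist | technique = Fluo4-AM (2 µM) calcium-flux fluorescence, kinetic read | measure = Agonist-evoked peak-minus-minimum fluorescence over baseline, integrated ratio, B score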
RGS4 inh: RGS4 inhibitors, primary screen, cell-based, HEK293 M3R inducible RGS4, calcium flux; Regulator of G-protein signaling 4 (Homo sapiens), P49798; Fluo-4 calcium flux; hits give high values; triggered by carbachol at its EC20; B-score at 10 µM; 310,000 compounds, 0.45% hits; AID 463165, 2010;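 active = B-score, a plate-corrected calcium signal, over three deviations above library mean, with baseline fluorescence within five deviations of library mean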;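 also: RGS4 expression induced by doxycycline in cells with stable M3 receptor; B-score is computed from the integrated fluorescence ratio over baseline after carbachol; higher B-score means a larger calcium signal and so more RGS4 inhibition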
Target sequence (P49798 whole entry, looked up): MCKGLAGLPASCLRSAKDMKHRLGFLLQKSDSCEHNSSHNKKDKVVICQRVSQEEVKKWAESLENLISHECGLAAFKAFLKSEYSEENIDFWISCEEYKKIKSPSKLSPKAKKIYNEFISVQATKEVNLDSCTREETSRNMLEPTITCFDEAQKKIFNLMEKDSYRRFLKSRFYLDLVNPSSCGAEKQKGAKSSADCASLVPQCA
MrgX1 agonist: agonists of human MrgX1 receptor, primary screen, HEK293 cells, Fluo-4 calcium flux; AID 588627, 2011; 310,000 compounds, 0.44% hits; Fluo-4 calcium fluorescence, agonist mode; hits give high values; B-score at 10 µM;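 active = calcium response B-score plate-corrected fluorescence ratio at least 3 library SD, with starting fluorescence B-score inside 5 SD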
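System: HEK293 cells stably expressing human MrgX1 receptor; Dosing: test compound in the initial addition of three; Schedule: overnight plating, then 30 min 37 °C plus 30 min room-temperature dye loading; Detection: kinetic calcium dye fluorescence, Fluo-4 NW; Controls: per-plate positive and negative controls for Z′ factor.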
MrgX1 antagonist: antagonists of human MrgX1 receptor, primary screen, HEK293 cells, Fluo-4 calcium flux | BAM8-22 antagonism; hits give low values | B-score at 10 µM | 310,000 compounds, 1.3% hits;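 active = calcium-response B-score plate-corrected more than 3 library SD below zero, starting fluorescence within 5 deviations, no agonist response on first addition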;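 also: peak minus trough fluorescence over baseline after final BAM8-22 challenge near maximal dose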
* hit, by the source's call; i = inactive; x = not tested or not shown. An excerpt weighted towards active compounds, which were near 4.7% of everything screened.

SMILES	Cl transport mod	MrgX1 allo act	RGS4 pot	RGS4 inh	MrgX1 agonist	MrgX1 antagonist
COc1ccccc1CNC(=O)CN(c1ccc(C)cc1)S(=O)(=O)c1c(C)nn(C)c1C	x	i	i	i	i	i
COc1ccc(NC2=NC(=S)N(c3ccccc3C)C23CCCCC3)cc1	89*	i	i	i	i	i
CCC(C)[C@H]1CNC(=S)N1CCc1cc(C(F)(F)F)cc(C(F)(F)F)c1 (some centres undefined)	0.5	i	i	i	i	-5.2*
CC(=O)Nc1nc2ccccc2n1CCOc1ccccc1Cl	-0.47	i	i	i	i	i
CCCCCCCc1n[nH]c(=S)n1Cc1ccccc1	3.1	i	i	i	i	i
O=C(/C=C/c1ccc(F)cc1)NCc1ccco1	0.69	i	i	i	i	i
Cc1ccc(-c2nnc(N3CCN(C(=O)COc4cccc(C)c4)CC3)c3ccccc23)cc1	-1.3	i	-7.3*	i	i	i
C[C@H](O)[C@H](O)[C@H]1CNc2nc(N)[nH]c(=O)c2N1	x	i	i	i	i	-5.4*
COc1cc(C(=O)NCCOc2cccc(C)c2)c(Br)c(OC)c1OC	-1.6	i	-7.2*	i	i	i
O=[N+]([O-])c1cccc(-c2nnc(-c3ccccc3F)o2)c1	x	i	i	i	i	i
Oc1ccccc1/C=N/n1c(COc2ccccc2)n[nH]c1=S	x	6.6*	i	i	i	i
CCOc1cc2[nH]c(=S)n(C3CC3)c(=O)c2cc1OCC	1.2	i	i	i	i	i
O=[N+]([O-])c1ccc(N/N=C/c2cccc(O)c2O)c(S(=O)(=O)N2CCOCC2)c1	0.65	i	i	i	i	i
CC(=O)c1c(O)cc(=O)oc1-c1ccc(C)cc1	x	i	i	i	i	i
CC(C)(C)C(Cn1ccnc1)NC(=O)c1ccc2nc(C3CC3)oc2c1 (centres undefined)	x	i	i	i	i	i
CN(C)C1(CN=Cc2cc(Cl)cc([N+](=O)[O-])c2O)CCCCC1	x	i	i	i	i	i
Nc1cc(C(=O)O)c(N)c2c1C(=O)c1ccccc1C2=O	-0.19	i	i	i	i	-5.7*
CNC(=S)N=Nc1c(O)[nH]c2ccc(C(C)C)cc12	6.6*	i	i	i	i	i
Cc1ccc(S(=O)(=O)N2CCN(C)CC2)cc1[N+](=O)[O-]	x	i	i	i	i	-4.9*
O=C(N=C1SC2CS(=O)(=O)CC2N1Cc1ccccc1Cl)C1CCCO1 (centres undefined)	x	i	i	i	i	i
Cc1cc(/C=C2/C(=O)N(C)C(=S)N2C)ccc1N1CCCC1	-1.1	7.6*	i	i	i	i
CCOC(=O)C1=C(C)N(CC(C)C)C(=O)/C1=C\c1ccc(OCC(=O)Nc2ccccc2)cc1	0.48	i	-7.1*	i	i	i
COc1ccc(CCNC(=O)C23CN(Cc4ccccc4)CC2C(c2cccc([N+](=O)[O-])c2)=NO3)cc1 (centres undefined)	-1.3	i	i	i	i	-8.3*
CCCCn1c(SCC(=O)NC2CCCC2)nnc1-c1ccco1	x	i	i	i	i	i
CCN(CC(=O)Nc1ccc(OC)cc1)CC(=O)Nc1ccc(Br)cc1F	-3.2	i	i	i	i	i

Source: PubChem BioAssay (several laboratories)
